Laboratory results published in ChEMBL document CHEMBL1833825, “3-Aryl-2-[1H-benzotriazol-1-yl]acrylonitriles: a novel class of potent tubulin inhibitors” (Eur J Med Chem, 2011).
pIC50: −log10 of the molar value. Active and inactive are the calls of the source. The rule behind the calls is not given here.

Legend:
[1] = Cytotoxicity against human MT4 cells infected with HTLV-1 after 96 hrs by MTT assay; assay type: cell-based
Summary of the method: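 Mock-infected MT-4 cells (CD4+ T-cells carrying integrated HTLV-1 genome) were seeded at 1×10^5 cells/mL in RPMI-1640 with 10% FCS and penicillin/streptomycin. They were given serial compound dilutions for 96 h at 37 °C, 5% CO2, and viability was read by MTT. The value is the concentration reducing viability by 50%. Mean of two experiments; duplicate variation <15%.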

[2] = system: HepG2; assay: Antiproliferative activity against human HepG2 cells after 96 hrs by MTT assay; assay type: functional; conditions: HepG2, 96 h
Summary of the method: (§1)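 Solid-tumor lines (SK-MEL-28, MCF-7, SK-MES-1, HepG-2, DU-145) were seeded at 1×10^5 cells/mL in their specific media with 10% FCS plus antibiotics. Serial dilutions of compounds (100 mM DMSO stocks diluted in medium) were applied for 96 h at 37 °C, 5% CO2, with MTT readout. 50% proliferation-inhibition concentration; untreated controls underwent ≥3 multiplication rounds; mean of two experiments, duplicate variation <15%.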

[3] = system: MCF7; assay: Antiproliferative activity against human MCF7 cells after 96 hrs by MTT assay; assay type: functional; conditions: MCF7, 96 h; summary of the method: as §1
[4] = system: WIL2-NS; assay: Antiproliferative activity against human WIL2-NS cells after 96 hrs by MTT assay; assay type: functional
Summary of the method: (§2)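 Hematological lines (CCRF-CEM, CCRF-SB, WIL-2NS) were seeded exponentially growing at 1×10^5 cells/mL in RPMI-1640 with 10% FCS, penicillin G and streptomycin. They were exposed to serial dilutions (from 100 mM DMSO stocks) for 96 h at 37 °C, 5% CO2, then read by MTT. The value is the concentration giving 50% proliferation reduction, with controls allowed ≥3 rounds of multiplication. Mean of two experiments; duplicate variation <15%.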

[5] = system: CCRF-SB; assay: Antiproliferative activity against human CCRF-SB cells after 96 hrs by MTT assay; assay type: functional; summary of the method: as §2
[6] = system: SK-MEL-28; assay: Antiproliferative activity against human SK-MEL-28 cells after 96 hrs by MTT assay; assay type: functional; conditions: SK-MEL-28, 96 h; summary of the method: as §1
[7] = system: SK-MES-1; assay: Antiproliferative activity against human SKMES1 cells after 96 hrs by MTT assay; assay type: functional; conditions: SK-MES-1, 96 h; summary of the method: as §1
[8] = system: CCRF-CEM; assay: Antiproliferative activity against human CCRF-CEM cells after 96 hrs by MTT assay; assay type: functional; conditions: read-out: CC50; summary of the method: as §2
[9] = system: DU-145; assay: Antiproliferative activity against human DU145 cells after 96 hrs by MTT assay; assay type: functional; conditions: DU-145, 96 h, read-out: CC50; summary of the method: as §1
[10] = Displacement of [3H]colchicine from biotin-labeled tubulin after 2 hrs by competitive scintillation proximity assay
Summary of the method: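 Scintillation proximity format: biotinylated tubulin, reconstituted per manufacturer, was incubated with [3H]colchicine and diluted compound in binding buffer at 37 °C for 2 h. Streptavidin-coated yttrium SPA beads were then added and bound radioactivity counted. IC50 came from nonlinear regression.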

[11] = system: K562; assay: Cell cycle arrest in human K562 cells assessed as accumulation at G0/G1 phase at total growth inhibitory compound concentration 24 hrs using propidium iodide staining by FACS analysis (reference value: 35%); assay type: functional; design: scale not given: the % may be the effect or the level left
[12] = system: K562; assay: Cell cycle arrest in human K562 cells assessed as accumulation at G2/M phase at total growth inhibitory compound concentration 24 hrs using propidium iodide staining by FACS analysis (reference value: 18%); assay type: functional; design: scale not given: the % may be the effect or the level left
[13] = Displacement of [3H]paclitaxel from biotin-labeled tubulin after 2 hrs by competitive scintillation proximity assay
[14] = system: K562; assay: Cell cycle arrest in human K562 cells assessed as accumulation at S phase at total growth inhibitory compound concentration 24 hrs using propidium iodide staining by FACS analysis (reference value: 47%); assay type: functional; design: scale not given: the % may be the effect or the level left

N#C/C(=C\c1ccc(F)cc1)n1nc2ccccc2n1
CC50 at 96 h [1]: 32000 nM

N#C/C(=C\c1ccccc1)n1nnc2ccccc21
CC50 at 96 h [1]: 4000 nM

N#C/C(=C\c1cccs1)n1nc2ccccc2n1
CC50 at 96 h [1]: 132000 nM

Sc1ncnc2nc[nH]c12 [MERCAPTOPURINE ANHYDROUS]
CC50 [2]: 8000 nM
CC50 [3]: 3200 nM
CC50 [4]: 3000 nM
CC50 at 96 h [1]: 100 nM
CC50 [5]: 1100 nM
CC50 [6]: 15000 nM
CC50 [7]: 58000 nM

COc1ccc(/C=C(\C#N)n2nnc3ccc(C(F)(F)F)cc32)cc1
CC50 at 96 h [1]: 200000 nM

COc1ccc(/C=C(\C#N)n2nnc3cc(Cl)c(Cl)cc32)cc1
CC50 [2]: > 100000 nM
CC50 [3]: > 100000 nM
IC50 (50% antiproliferative concentration) [8]: > 100000 nM
CC50 [4]: > 100000 nM
CC50 at 96 h [1]: 14000 nM
CC50 [5]: > 100000 nM
IC50 (50% proliferation-inhibition concentration) [9]: > 100000 nM
CC50 [6]: > 100000 nM
CC50 [7]: > 100000 nM

N#C/C(=C\c1ccccc1I)n1nnc2ccccc21
CC50 at 96 h [1]: 25000 nM

Cc1cc2nnn(/C(C#N)=C/c3ccc(Cl)cc3)c2cc1C
CC50 at 96 h [1]: 24000 nM

N#C/C(=C\c1ccc2c(c1)OCO2)n1nnc2ccc(C(F)(F)F)cc21
CC50 at 96 h [1]: 52000 nM

N#C/C(=C\c1ccc(Cl)cc1Cl)n1nnc2ccccc21
CC50 at 96 h [1]: 6000 nM

N#C/C(=C\c1ccc2c(c1)OCO2)n1nnc2ccccc21
pIC50 [10]: 6.07
Activity [11]: 10.9%
CC50 [2]: 3100 nM
CC50 [3]: 1300 nM
Activity [12]: 66.34%
IC50 (50% antiproliferative concentration) [8]: 900 nM
inhibition [13]: inactive
CC50 [4]: 600 nM
CC50 at 96 h [1]: 100 nM
CC50 [5]: 600 nM
IC50 (50% proliferation-inhibition concentration) [9]: 3400 nM
Activity [14]: 22.67%
CC50 [6]: 3300 nM
CC50 [7]: 3300 nM

N#C/C(=C\c1ccccc1)n1nc2ccccc2n1
CC50 at 96 h [1]: 12000 nM

COc1ccc(/C=C(\C#N)n2nnc3ccccc32)cc1
Activity [11]: 5.5%
CC50 [2]: 800 nM
CC50 [3]: 100 nM
Activity [12]: 70.5%
IC50 (50% antiproliferative concentration) [8]: 200 nM
CC50 [4]: 100 nM
CC50 at 96 h [1]: 50 nM
CC50 [5]: 90 nM
IC50 (50% proliferation-inhibition concentration) [9]: 600 nM
Activity [14]: 24%
CC50 [6]: 200 nM
CC50 [7]: 600 nM

N#C/C(=C\c1cccc([N+](=O)[O-])c1)n1nnc2cc(C(F)(F)F)ccc21
CC50 at 96 h [1]: 700 nM

N#C/C(=C\c1ccccc1[N+](=O)[O-])n1nnc2ccccc21
CC50 at 96 h [1]: 31000 nM

Cc1ccc(/C=C(\C#N)n2nnc3ccccc32)cc1
CC50 [2]: 2200 nM
CC50 [3]: 700 nM
IC50 (50% antiproliferative concentration) [8]: 200 nM
CC50 [4]: 200 nM
CC50 at 96 h [1]: 500 nM
CC50 [5]: 70 nM
IC50 (50% proliferation-inhibition concentration) [9]: 500 nM
CC50 [6]: 300 nM
CC50 [7]: 1700 nM

COc1cc(/C=C(\C#N)n2nnc3ccccc32)cc(OC)c1OC
CC50 at 96 h [1]: 2500 nM

N#C/C(=C\c1cccc([N+](=O)[O-])c1)n1nnc2ccccc21
CC50 at 96 h [1]: 400 nM

N#C/C(=C\c1ccc(Br)cc1)n1nnc2cc(Cl)c(Cl)cc21
CC50 [2]: 12000 nM
CC50 [3]: 8400 nM
IC50 (50% antiproliferative concentration) [8]: 5300 nM
CC50 [4]: 18000 nM
CC50 at 96 h [1]: 5400 nM
CC50 [5]: 12000 nM
IC50 (50% proliferation-inhibition concentration) [9]: 7000 nM
CC50 [6]: 10000 nM
CC50 [7]: 10000 nM

Cc1cc2nnn(/C(C#N)=C/c3ccc4c(c3)OCO4)c2cc1C
CC50 at 96 h [1]: 1300 nM

COc1ccc(/C=C(\C#N)n2nc3ccccc3n2)cc1OC
CC50 at 96 h [1]: 360000 nM

Cc1ccc(/C=C(\C#N)n2nnc3cc(Cl)c(Cl)cc32)cc1
Activity [11]: 18.5%
CC50 [2]: 21000 nM
CC50 [3]: 27000 nM
Activity [12]: 67%
IC50 (50% antiproliferative concentration) [8]: 2800 nM
CC50 [4]: 7000 nM
CC50 at 96 h [1]: 1700 nM
CC50 [5]: 2800 nM
IC50 (50% proliferation-inhibition concentration) [9]: 17000 nM
Activity [14]: 15.5%
CC50 [6]: 20000 nM
CC50 [7]: 27000 nM

COc1ccccc1/C=C(\C#N)n1nnc2ccccc21
CC50 at 96 h [1]: 8300 nM

COc1cc([C@@H]2c3cc4c(cc3[C@@H](O[C@@H]3O[C@@H]5CO[C@@H](C)O[C@H]5[C@H](O)[C@H]3O)[C@H]3COC(=O)[C@H]23)OCO4)cc(OC)c1O [ETOPOSIDE]
CC50 [2]: 700 nM
CC50 [3]: 1000 nM
CC50 [4]: 200 nM
CC50 at 96 h [1]: 90 nM
CC50 [5]: 100 nM
CC50 [6]: 1200 nM
CC50 [7]: 300 nM

N#C/C(=C\c1ccc(Cl)cc1)n1nc2ccccc2n1
CC50 at 96 h [1]: 16000 nM

COc1cccc(/C=C(\C#N)n2nnc3ccccc32)c1
CC50 at 96 h [1]: 4700 nM

N#C/C(=C\c1ccc([N+](=O)[O-])cc1)n1nc2ccccc2n1
CC50 at 96 h [1]: 400 nM

N#C/C(=C\c1ccc(C(=O)O)cc1)n1nc2ccccc2n1
CC50 at 96 h [1]: 16000 nM

N#C/C(=C\c1ccco1)n1nc2ccccc2n1
CC50 at 96 h [1]: 375000 nM

N#C/C(=C\c1ccc(C(=O)O)cc1)n1nnc2ccccc21
CC50 at 96 h [1]: 17000 nM

N#C/C(=C\c1ccc(Cl)cc1)n1nnc2ccccc21
CC50 at 96 h [1]: 400 nM

COc1ccc(/C=C(\C#N)n2nnc3ccccc32)cc1OC
CC50 at 96 h [1]: 7500 nM

N#C/C(=C\c1ccc(Br)cc1)n1nnc2ccccc21
Activity [11]: 42.25%
CC50 [2]: 2100 nM
CC50 [3]: 700 nM
Activity [12]: 35.34%
IC50 (50% antiproliferative concentration) [8]: 400 nM
CC50 [4]: 600 nM
CC50 at 96 h [1]: 400 nM
CC50 [5]: 300 nM
IC50 (50% proliferation-inhibition concentration) [9]: 1700 nM
Activity [14]: 22.41%
CC50 [6]: 1100 nM
CC50 [7]: 2400 nM

Cc1cc2nnn(/C(C#N)=C/c3cccc([N+](=O)[O-])c3)c2cc1C
CC50 at 96 h [1]: 500 nM

Cc1ccc(/C=C(\C#N)n2nc3ccccc3n2)cc1
CC50 at 96 h [1]: 20000 nM
